Screening results deposited in PubChem BioAssay by Sanford-Burnham Center for Chemical Genomics.
UBC9 SUMO inh: inhibitors of in vitro SUMOylation cascade, primary screen, biochemical, HTRF, uHTS; SUMO-conjugating enzyme UBC9 (Homo sapiens), P63279; HTRF SUMOylation assay, SAE1/SAE2 + UBC9; inhibition, % at 35 µM; 0.36% of 290,000 active; AID 2006, 2009; in the data active = inhibition above about 50%, passing the limit was not always enough
STEP block: STEP phosphatase inhibitors, primary screen, biochemical, fluorescence intensity, uHTS | Tyrosine-protein phosphatase non-receptor type 5 (Homo sapiens), P54829 | recombinant STEP, OMFP fluorogenic substrate | inhibition, % at 20 µM | 0.25% of 360,000 active;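 active = inhibition at 20 µM, scaled per plate between control wells, above about 37%, limit read from the data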;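 also: 0% = DMSO with enzyme and substrate and 100% = substrate only without enzyme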
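material = STEP tyrosine phosphatase | reagent = fluorogenic phosphatase substrate OMFP at 25 µM final | doses = single compound dose of 20 µM, 1% DMSO final | schedule = 20 min reaction, room temperature, in the dark | measured by = fluorescence, 480/540 nm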
LMPTP inh: LMPTP phosphatase inhibitors, primary screen, biochemical, fluorescence intensity, uHTS; inhibition, % at 20 µM; recombinant LMPTP-A, OMFP fluorogenic substrate; 0.22% of 360,000 active;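 active = compounds that cut the enzyme signal by at least half of the control window in the single-dose screen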;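 also: plate controls were DMSO wells with enzyme plus substrate for no effect and substrate without enzyme for full effect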
Target sequence (P24666 whole entry, looked up): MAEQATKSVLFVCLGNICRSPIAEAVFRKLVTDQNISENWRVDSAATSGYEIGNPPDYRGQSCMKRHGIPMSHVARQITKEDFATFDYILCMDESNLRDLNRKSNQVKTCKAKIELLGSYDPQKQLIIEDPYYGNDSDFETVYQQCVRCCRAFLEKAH
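Assay system: LMPTP-A phosphatase enzyme | Input: 0.625 nM enzyme | Also added: Fluorogenic phosphatase substrate OMFP at 400 µM final | Compound dosing: One test concentration per compound, 20 µM, with 3% DMSO overall | Schedule: 50 min enzyme reaction at room temperature, protected from light | Signal: Fluorescence intensity | Benchmarks: no-enzyme and uninhibited controls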
DNMT1 inh: human DNMT1 methyltransferase inhibitors, primary screen, biochemical, molecular beacon, fluorescence, HinP1I cleavage, uHTS; inhibition (reported as % activation of signal), % at 10 µM; 0.83% of 360,000 active; AID 588458, 2011; in the data active = inhibition above about 50%
SUMO1 PPI mod: modulators of SUMO1 protein-protein interactions, primary screen, biochemical, uHTS. inhibition, % at 20 µM. Small ubiquitin-related modifier 1 (Homo sapiens), P63165. 0.33% of 360,000 active. SUMO1 binding to a labelled peptide, TR-FRET, 1 h. AID 602429, 2012; in the data active = inhibition above about 37%
Target sequence (P63165 whole entry, looked up): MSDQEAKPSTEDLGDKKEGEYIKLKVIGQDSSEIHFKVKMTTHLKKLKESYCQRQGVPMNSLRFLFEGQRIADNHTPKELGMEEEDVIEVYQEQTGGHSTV
Scp1 inh: Scp-1 phosphatase inhibitors, primary screen, biochemical, colorimetric, uHTS. AID 493091, 2011. 0.88% of 340,000 active. Recombinant Scp1, phosphopeptide, malachite green phosphate absorbance. inhibition, % at 20 µM;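 active = inhibition above about 50% at 20 µM, limit read from the data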;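 also: plate controls were DMSO wells with enzyme for no effect and wells lacking enzyme for full effect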
Target sequence (Q9GZU7 76-261 limits assumed): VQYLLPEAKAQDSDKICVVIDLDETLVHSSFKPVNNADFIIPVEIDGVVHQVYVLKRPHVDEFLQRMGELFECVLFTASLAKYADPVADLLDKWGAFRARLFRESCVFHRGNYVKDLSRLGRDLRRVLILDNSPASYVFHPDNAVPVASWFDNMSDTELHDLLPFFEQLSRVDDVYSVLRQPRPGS
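Material – SCP-1 phosphatase catalytic domain, residues 76-261 · Buffer or medium – Acidic Tris acetate buffer with magnesium and detergent · Also added – Phospho 17-mer peptide substrate · Compound – single 20 µM dose, 1% DMSO · Times – 45 min room-temperature reaction, 5 min colour, 30 min stabiliser · Technique – Phosphate-binding colour reagent, absorbance read at 630 nm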
STEP inh conf: STEP phosphatase inhibitor hit confirmation, biochemical, fluorescence intensity, single concentration | shares compounds with STEP block | inhibition, % at 20 µM | recombinant STEP, OMFP fluorogenic substrate | AID 623866, 2012 | 32% of 520 active; call rule not given here;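 also: 0% = enzyme with substrate plus DMSO and 100% = substrate without enzyme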
Active calls of the source: *; nt = no result shown. Hits are enriched below; roughly 1.9% of the tested compounds scored in any of these assays.

SMILES	UBC9 SUMO inh	STEP block	LMPTP inh	DNMT1 inh	SUMO1 PPI mod	Scp1 inh	STEP inh conf
Cc1ccccc1COc1cccc(/C=N/NC(=O)c2nnn(-c3nonc3N)c2C)c1	19.6	91.1*	35.6	7.2	1.4	-3.1	0.3
Cc1ccc(C)c(N2C(=N)S/C(=C\c3ccc(-c4ccccc4C(=O)O)o3)C2=O)c1	14.8	6.9	4.6	35.0	33.8	27.1	nt
COc1cccc(-c2cc(C(=O)Nc3nc4ccccc4s3)c3ccccc3n2)c1	15.5	71.3*	2.8	-7.8	-3.5	10.1	41.4*
OCCN1CCN(C(=S)c2ccc(Cl)cc2)CC1	5.8	70.4*	1.4	1.2	-1.3	0.8	13.2
O=C(NCc1ccco1)C1CCN(C(=O)c2ccc(Cl)cc2Cl)CC1	10.7	56.1*	-0.4	-1.1	1.8	5.3	10.9
CCN1CCN(C(=S)c2ccc([N+](=O)[O-])cc2)CC1	-7.0	61.7*	-1.2	2.7	-20.2	0.7	24.0
COc1cc2ccccc2cc1C(=O)NC(=S)Nc1cccc(C(=O)O)c1	30.9	41.6*	1.7	1.4	9.0	22.2	13.3
N#Cc1cccc(NC(=O)c2cc(C3CCCCN3C(=O)c3ccc4c(c3)CCO4)on2)c1 (stereo not drawn)	nt	-0.8	-0.1	-2.0	9.1	nt	nt
CCC1(CC)NC(=O)N(CC(=O)OCC(=O)Nc2ccccc2[N+](=O)[O-])C1=O	-6.1	-3.6	-1.6	-0.3	-16.4	-5.2	nt
COc1cc2c(cc1OC)C(C(=O)O)C(c1ccc(C)o1)N(C)C2=O (stereo not drawn)	3.8	56.2*	0.1	-1.3	1.9	-3.6	11.6
COC(=O)c1nnn(-c2nonc2N)c1CSc1nnc(N)s1	8.3	1.6	-3.2	-0.7	-6.8	-1.8	nt
O=C(Nc1ccc(OC(F)(F)F)cc1)C1CCCN(S(=O)(=O)c2cccnc2)C1 (stereo not drawn)	21.5	38.7*	1.0	-0.6	1.4	-3.3	2.7
CCCS(=O)(=O)NC(=O)C1(C)CCN(C(=O)c2cc(C)nn2C(C)(C)C)C1 (stereo not drawn)	nt	-1.6	-2.2	2.9	1.7	nt	nt
FC(F)(F)Oc1ccc(NC(=S)NCCCN2CCOCC2)cc1	19.9	41.2*	-2.1	9.6	4.2	-8.1	30.1
Cc1ccccc1-n1nc(CSc2nc3ccccc3[nH]2)c(-c2ccccc2)c1N	-17.5	58.2*	1.2	-5.8	4.8	-1.4	7.2
Cc1ccccc1NC(=O)Cn1nnc(C(=O)NCc2ccco2)c1N	13.0	3.7	-2.2	-1.2	-0.8	-2.8	nt
CC(=O)c1sc(NC(=O)c2ccc(F)c(F)c2)nc1C	-2.5	57.7*	41.9	1.4	-10.1	44.4	15.7
Cn1c(=O)c(=O)n(C)c2cc(S(=O)(=O)N3CCCC3C(=O)NCc3ccco3)ccc21 (stereo not drawn)	20.1	-4.1	-1.9	4.9	2.0	-1.8	nt
CC1=C(C(=O)N2CCCCCC2)CC(CC(=O)NCC2CCCCC2)C(=O)N1CCCN1CCCC1=O (stereo not drawn)	nt	nt	-0.6	nt	3.7	nt	nt
O=C1CSc2cc(Cl)ccc2N1	nt	37.4*	0.4	0.0	1.0	10.3	15.7
CN(C)c1ccc2nc3ccc(=[N+](C)C)cc-3sc2c1	-226.4	3.9	13.5	27.7	5.2	10.0	nt
Cc1sc(NC(=O)C2=COCCO2)nc1-c1ccc(F)cc1	nt	0.3	-0.7	-1.7	-4.6	2.2	nt
COc1ccc(N2CCN(C(=O)Oc3ccc([N+](=O)[O-])cc3)CC2)cc1	nt	nt	-2.0	nt	-18.5	nt	nt
COc1ccc(-[n+]2c(C)cc(/C=C3\Sc4ccccc4N3C)cc2C)cc1	-12.0	3.5	31.0	35.2	-1.2	nt	nt
